Data from ChEMBL document CHEMBL3397015, “Naturally occurring polyphenol, morin hydrate, inhibits enzymatic activity of N-methylpurine DNA glycosylase, a DNA repair enzyme with various roles in human disease” (Bioorg Med Chem, 2015).
Several values for one entry are separate records, joined by “and”; a condition that tells them apart may be missing. Equal entries are not always repeated. Structures can show the parent of a compound that is named as a salt. Activity calls are given as the source filed them. The rule behind the calls is not given here.

How the values were obtained:
[1] = molecular target: T1, DNA-3-methyladenine glycosylase (Homo sapiens, UniProt P29372); experiment: Inhibition of human purified MPG pre-incubated with compound for 10 mins followed by addition of 1,N6 ethenoadenine containing 32P-labeled duplex oligonucleotide substrates at 20 uM by gel-based excision activity assay
Procedure, shortened: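 Purified hMPG (2.3 nM) pre-incubated 10 min at room temperature with 20 µM compound. Then 7 nM εA ³²P-duplex added, 10 min at 37°C, in 25 mM HEPES pH 7.9, 150 mM NaCl, BSA, DTT, 10% glycerol. Stopped 65°C, AP sites cut with 15 nM APE1/5 mM MgCl₂. Denaturing 20% PAGE, band densitometry.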

[2] = molecular target: T1, DNA-3-methyladenine glycosylase; experiment: Inhibition of human purified MPG pre-incubated with compound for 10 mins followed by addition of 1,N6 ethenoadenine containing 32P-labeled duplex oligonucleotide substrates by gel-based excision activity assay
Procedure, shortened: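 Purified hMPG (2.3 nM) pre-incubated 10 min at room temperature with a range of compound concentrations. Then 7 nM εA ³²P-duplex substrate, 10 min at 37°C, in HEPES pH 7.9 buffer with 150 mM NaCl. Heat stop, APE1 cleavage of AP sites. Products resolved on 7 M urea/20% PAGE and bands quantified; IC50 from the concentration series.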

[3] = Binding affinity to ethenoadenine containing 5'-TCGAGGATCCTGAGCTCGAGTCGACGXTCGCGAATTCTGCGGATCCAAGC-3' duplex oligonucleotide DNA (unknown origin) at 15 uM by SPR assay
Procedure, shortened: (§1)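 Biotinylated 50-mer oligonucleotide, undamaged or εA-containing, immobilized on streptavidin-coated C1 chip (Biacore T100). Compound injected at 15 µM in 10 mM HEPES-KOH pH 7.6, 90 mM KCl, 0.05% surfactant P20 at 7°C; background-subtracted RU recorded over repeated 60 s injections.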

[4] = molecular target: DNA repair nuclease/redox regulator APEX1 (Homo sapiens) (UniProt P27695); experiment: Inhibition of APE1 (unknown origin) pre-incubated with compound for 10 mins followed by addition of […] at 20 to 40 uM by gel-based excision activity assay
[5] = molecular target: T1, DNA-3-methyladenine glycosylase; experiment: Inhibition of human purified MPG binding to immobilized ethenoadenine containing 5'-TCGAGGATCCTGAGCTCGAGTCGACGXTCGCGAATTCTGCGGATCCAAGC-3' duplex oligonucleotide at 5 to 40 uM by SPR assay
Procedure, shortened: (§2)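 εA-containing 50-mer biotinylated and immobilised on a streptavidin C1 chip. 30 nM hMPG pre-mixed with compound (0, 5, 10, 20, 40 µM) and injected twice for 60 s each. Buffer: 10 mM HEPES-KOH pH 7.6, 90 mM KCl, 0.05% P20, 7°C. Inhibition taken as percent decrease in background-subtracted RU versus DMSO.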

[6] = molecular target: N-glycosylase/DNA lyase (Homo sapiens) (UniProt O15527); experiment: Inhibition of OGG1 (unknown origin) pre-incubated with compound for 10 mins followed by addition of […] containing 32P-labeled duplex oligonucleotide substrates at 20 to 40 uM by gel-based excision activity assay
Procedure, shortened: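 Purified OGG1 pre-incubated with compound (0, 20, 40 µM) 10 min at room temperature. Products resolved on denaturing 20% polyacrylamide/7M urea gels; band intensities quantified.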

[7] = Binding affinity to 5'-TCGAGGATCCTGAGCTCGAGTCGACGXTCGCGAATTCTGCGGATCCAAGC-3' duplex oligonucleotide DNA (unknown origin) at 15 uM by SPR assay; procedure, shortened: as §1
[8] = molecular target: N-glycosylase/DNA lyase (Homo sapiens) (UniProt O15527); experiment: Inhibition of OGG1 in human HeLa cells assessed as reduction in DNA repair at 200 and 300 uM using 8-oxodG-containing M13mp18 plasmids by plasmid based in-cell repair assay
Procedure, shortened: (§3)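 A549 or HeLa cells (DMEM, 10% FBS) treated with compound (0, 200, 300 µM) and transfected with in vitro–built 8-oxo-dG-containing M13mp18 plasmid (lesion at EcoRI site). Plasmids recovered, digested with EcoRI (lesion site) and SacI (internal control), and used for plaque formation to calculate repair.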

[9] = molecular target: T1, DNA-3-methyladenine glycosylase; experiment: Inhibition of MPG in human HeLa cells assessed as reduction in DNA repair at 200 and 300 uM using ethenoadenine-containing M13mp18 plasmids by plasmid based in-cell repair assay
Procedure, shortened: (§4)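 Lesion plasmid built in vitro: M13mp18 with εA at the EcoRI site; cells in DMEM/10% FBS, compound at 0, 200 or 300 µM. Plasmid transfected into cells, then recovered after harvest. EcoRI digest tests the lesion site and SacI the internal control site. Repair scored by plaque formation.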

[10] = molecular target: T1, DNA-3-methyladenine glycosylase; experiment: Inhibition of MPG in human HeLa cell extracts at 50 to 300 uM using 1,N6 ethenoadenine containing 32P-labeled duplex oligonucleotide substrates by gel-based excision activity assay
Procedure, shortened: (§5)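 Whole-cell extract (5 µg; A549 or HeLa, made with M-PER) pre-incubated with compound at 0, 50, 100, 200 and 300 µM for 10 min at room temperature. Then 3 nM εA ³²P-duplex substrate added; buffer and workup as for purified enzyme. Product bands on denaturing urea gel quantified as percent product formation, normalised to untreated samples.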

A549 = experiment: Toxicity against human A549 cells assessed as reduction in cell viability at 0.2 to 1.4 mM after 72 hrs by MTT assay; assay type: cell-based; conditions: a549, 72 h, 1400 µM
Procedure, shortened: (§6)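 A549 or HeLa cells seeded at 2000 per well, treated next day for 72 h in triplicate with compound (0–2 mM). Then MTT 0.5 mg/mL for 4 h at 37°C, DMSO solubilization. Absorbance read at 570 nm minus 650 nm background; percent survival relative to untreated wells.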

[11] = molecular target: N-glycosylase/DNA lyase (Homo sapiens) (UniProt O15527); experiment: Inhibition of OGG1 in human A549 cells assessed as reduction in DNA repair at 200 and 300 uM using 8-oxodG-containing M13mp18 plasmids by plasmid based in-cell repair assay; procedure, shortened: as §3
[12] = molecular target: T1, DNA-3-methyladenine glycosylase; experiment: Inhibition of MPG in human HeLa cells assessed as reduction in DNA repair at 300 uM using ethenoadenine-containing M13mp18 plasmids by plasmid based in-cell repair assay; procedure, shortened: as §4
[13] = molecular target: T1, DNA-3-methyladenine glycosylase; experiment: Inhibition of MPG in human A549 cells assessed as reduction in DNA repair at 300 uM using ethenoadenine-containing M13mp18 plasmids by plasmid based in-cell repair assay; procedure, shortened: as §4
[14] = molecular target: T1, DNA-3-methyladenine glycosylase; experiment: Inhibition of human purified MPG binding to immobilized ethenoadenine containing 5'-TCGAGGATCCTGAGCTCGAGTCGACGXTCGCGAATTCTGCGGATCCAAGC-3' duplex oligonucleotide at 40 uM by SPR assay; procedure, shortened: as §2
HeLa = experiment: Toxicity against human HeLa cells assessed as reduction in cell viability at 0.2 to 1.4 mM after 72 hrs by MTT assay; assay type: cell-based; conditions: 1400 µM; procedure, shortened: as §6
[15] = molecular target: T1, DNA-3-methyladenine glycosylase; experiment: Inhibition of MPG in human A549 cell extracts at 50 to 300 uM using 1,N6 ethenoadenine containing 32P-labeled duplex oligonucleotide substrates by gel-based excision activity assay; procedure, shortened: as §5
[16] = molecular target: T1, DNA-3-methyladenine glycosylase; experiment: Inhibition of MPG in human A549 cells assessed as reduction in DNA repair at 200 and 300 uM using ethenoadenine-containing M13mp18 plasmids by plasmid based in-cell repair assay; procedure, shortened: as §4

Sequence of N-glycosylase/DNA lyase (Homo sapiens) (O15527 whole entry): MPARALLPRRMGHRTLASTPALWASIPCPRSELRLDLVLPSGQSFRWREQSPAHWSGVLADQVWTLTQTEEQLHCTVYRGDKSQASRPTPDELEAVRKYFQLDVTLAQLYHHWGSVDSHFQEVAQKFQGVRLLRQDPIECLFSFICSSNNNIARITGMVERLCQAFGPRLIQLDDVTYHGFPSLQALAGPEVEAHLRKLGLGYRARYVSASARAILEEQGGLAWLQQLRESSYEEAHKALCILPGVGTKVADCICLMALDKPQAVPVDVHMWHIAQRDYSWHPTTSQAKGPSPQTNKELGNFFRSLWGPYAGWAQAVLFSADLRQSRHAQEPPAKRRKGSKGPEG
T1 sequence (P29372 whole entry): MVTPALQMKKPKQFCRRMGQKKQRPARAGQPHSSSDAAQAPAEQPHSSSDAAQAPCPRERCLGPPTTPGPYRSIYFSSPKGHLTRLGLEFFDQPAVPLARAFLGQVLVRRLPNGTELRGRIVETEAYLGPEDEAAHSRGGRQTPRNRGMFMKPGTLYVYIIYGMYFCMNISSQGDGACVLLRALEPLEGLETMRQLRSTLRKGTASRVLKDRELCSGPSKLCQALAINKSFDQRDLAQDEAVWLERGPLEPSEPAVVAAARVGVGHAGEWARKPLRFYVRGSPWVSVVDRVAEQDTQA
Sequence of DNA repair nuclease/redox regulator APEX1 (Homo sapiens) (P27695 whole entry): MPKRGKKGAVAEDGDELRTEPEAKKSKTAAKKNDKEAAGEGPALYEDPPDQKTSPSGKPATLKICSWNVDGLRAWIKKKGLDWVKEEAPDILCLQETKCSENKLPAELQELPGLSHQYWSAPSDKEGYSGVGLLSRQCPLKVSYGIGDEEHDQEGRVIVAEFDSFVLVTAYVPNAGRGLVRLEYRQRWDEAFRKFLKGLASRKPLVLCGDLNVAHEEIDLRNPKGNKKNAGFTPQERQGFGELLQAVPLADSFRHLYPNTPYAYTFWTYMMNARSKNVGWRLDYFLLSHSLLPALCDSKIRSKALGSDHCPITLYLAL

Compound `O=c1c(O)c(-c2ccc(O)cc2)oc2cc(O)cc(O)c12` has an inhibition [1] of 25%.
With `Cc1cc2c(C(C)C)c(O)c(O)c(C=O)c2c(O)c1-c1c(C)cc2c(C(C)C)c(O)c(O)c(C=O)c2c1O` [GOSSYPOL] the IC50 [2] was 3000 nM and the Activity [3] was “Active”.
For `O=C1c2c(O)ccc(O)c2C(=O)c2c(NCCNCCO)ccc(NCCNCCO)c21` [MITOXANTRONE HYDROCHLORIDE], the IC50 [2] was 2500 nM and the Activity [3] was “Active”.
`O=C(O)C1=CC(=C(c2ccc(O)c(C(=O)O)c2)c2ccc(O)c(C(=O)O)c2)C=CC1=O` [AURINTRICARBOXYLIC ACID] showed an IC50 [2] of 200 nM.
In the case of `O.O=c1c(O)c(-c2ccc(O)cc2O)oc2cc(O)cc(O)c12`, the inhibition [4] is reported as “inactive”, the IC50 [5] is reported as 12000 nM and the inhibition [1] is reported as 81%. The inhibition [6] was “inactive”, the Activity [7] was “inactive” and the inhibition [8] was “inactive”. For the same compound, the inhibition [9] was “Dose-dependent effect”, the inhibition [10] was “Dose-dependent effect” and the IC50 [2] was 2600 nM. The Activity [3] was “inactive”, the Activity (A549) was “Non-toxic” and the inhibition [11] was “inactive”. For the same compound, the inhibition [12] was 50%, the inhibition [13] was 50% and the inhibition [14] was “Active”. For the same compound, the Activity (HeLa) was “Non-toxic”, the inhibition [15] was “Dose-dependent effect” and the inhibition [16] was “Dose-dependent effect”.
For `O=C/C=C/c1ccccc1`, the inhibition [1] was 0%.
With `O=c1c(O)c(-c2cc(O)c(O)c(O)c2)oc2cc(O)cc(O)c12` the inhibition [1] was 36%.
In the case of `O=c1c(O)c(-c2ccc(O)c(O)c2)oc2cc(O)cc(O)c12`, the inhibition [1] is reported as 38% and 44%, the inhibition [10] is reported as “inactive” and the inhibition [15] is reported as “inactive”.
`O=C(O)/C=C/c1ccc(O)c(O)c1` gave an inhibition [1] of 0%.
